Test results from ChEMBL document CHEMBL3102710, “Design, synthesis, and evaluation of fimbrolide-nitric oxide donor hybrids as antimicrobial agents” (J Med Chem, 2013).
Activity calls are given as the source filed them. Unless noted, no cut-off for these calls is given here.

What was measured:
Pseudomonas aeruginosa [1] = experiment: Antibacterial activity against Pseudomonas aeruginosa MH602 harboring lasB promoter fused with GFP-ASV assessed as growth inhibition at 266 uM measured every 30 mins by GFP-ASV reporter gene assay; format: organism-based; settings: MH602, 0.5 h, read-out: GI
Pseudomonas aeruginosa [2] = experiment: Antibacterial activity against Pseudomonas aeruginosa assessed as growth inhibition at 500 uM after 2 hrs by GFP reporter gene assay; format: organism-based; settings: in vivo
Pseudomonas aeruginosa [3] = experiment: Induction of nitric oxide-dependent nirS gene expression in Pseudomonas aeruginosa at 500 uM incubated for 2 hrs under dark condition by GFP reporter gene assay relative to untreated control; format: functional
[4] = Induction of nitric oxide release in PBS buffer supplemented with L-cysteine, xanthine, xanthine oxidase assessed as nitrite release at 250 to 500 uM after 1 hr by Griess assay; format: physicochemical
In short: (§1)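 Total NO release was quantified as nitrite with Griess reagent, which detects nitrite at ≥1 μM. Because of that limit, compounds were added at 250 μM and 500 μM.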

Pseudomonas aeruginosa [5] = experiment: Antibacterial activity against Pseudomonas aeruginosa PAO1 MH602 harboring lasB promoter fused with GFP-ASV assessed as growth inhibition at 88 uM measured every 30 mins by GFP-ASV reporter gene assay; format: organism-based; settings: for Activity: pseudomonas aeruginosa, in vivo, 0.5 h, 88 µM
In short: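 Cell growth of the PAO1 PlasB::gfp(ASV) reporter strain tracked as OD600 every half hour during compound incubation, alongside GFP readings. Growth is compared against the untreated control.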

[6] = Inhibition of quorum sensing system in Pseudomonas aeruginosa PAO1 MH602 harboring lasB promoter fused with GFP-ASV assessed as reduction in GFP-ASV reporter protein expression measured every 30 mins
In short: (§2)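 P. aeruginosa PAO1 carrying a PlasB::gfp(ASV) fusion plasmid, which makes its own AHL signals, incubated with compounds at 88.8, 29.6, 9.9, 3.3 or 1.0 μM. GFP fluorescence (RFU) read every half hour. Percent QS inhibition is the percent RFU difference between sample and untreated control, taken at the time point when control fluorescence peaks.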

[7] = Inhibition of quorum sensing system in Pseudomonas aeruginosa PAO1 MH602 harboring lasB promoter fused with GFP-ASV assessed as reduction in GFP-ASV reporter protein expression at 3.2 uM measured every 30 mins relative to control; in short: as §2
[8] = Inhibition of quorum sensing system in Pseudomonas aeruginosa PAO1 MH602 harboring lasB promoter fused with GFP-ASV assessed as reduction in GFP-ASV reporter protein expression at 9.8 uM measured every 30 mins relative to control; in short: as §2
[9] = Inhibition of quorum sensing system in Pseudomonas aeruginosa PAO1 MH602 harboring lasB promoter fused with GFP-ASV assessed as reduction in GFP-ASV reporter protein expression at 29 uM measured every 30 mins relative to control; in short: as §2
[10] = Inhibition of quorum sensing system in Pseudomonas aeruginosa PAO1 MH602 harboring lasB promoter fused with GFP-ASV assessed as reduction in GFP-ASV reporter protein expression at 88 uM measured every 30 mins relative to control; in short: as §2
[11] = Inhibition of quorum sensing system in Pseudomonas aeruginosa PAO1 MH602 harboring lasB promoter fused with GFP-ASV assessed as reduction in GFP-ASV reporter protein expression at 266 uM measured every 30 mins relative to control
Pseudomonas aeruginosa [12] = experiment: Antibacterial activity against Pseudomonas aeruginosa PAO1 assessed as inhibition of biofilm formation at 150 uM after 6 hrs by crystal violet staining assay relative to control; format: functional; settings: for inhibition at 150 µM: PAO1, 6 h
Pseudomonas aeruginosa [13] = experiment: Antibacterial activity against Pseudomonas aeruginosa PAO1 assessed as growth inhibition at 150 uM after 6 hrs; format: organism-based; settings: in vivo
[14] = Induction of nitric oxide release in PBS buffer supplemented with L-cysteine, xanthine, xanthine oxidase assessed as nitrite release at 500 uM after 1 hr by Griess assay; format: physicochemical; in short: as §1
[15] = Induction of nitric oxide release in PBS buffer supplemented with L-cysteine, xanthine, xanthine oxidase assessed as nitrite release at 250 to 500 uM after 24 hrs by Griess assay; format: physicochemical; in short: as §1

CCCC(O[N+](=O)[O-])C1=CC(=C(Br)Br)OC1=O (stereo unspecified)
inhibition at 266 µM (Pseudomonas aeruginosa [1]): > 15% | Activity (Pseudomonas aeruginosa [2]): Non-toxic | Activity (Pseudomonas aeruginosa [3]): inactive | Activity [4]: 1 µM | Activity (Pseudomonas aeruginosa [5]): Non-toxic | inhibition [6]: Dose-dependent effect | inhibition [7]: inactive | inhibition [8]: 22.4% | inhibition [9]: 39.9% | inhibition [10]: 71.4% | inhibition [11]: 91.1% | inhibition at 150 µM (Pseudomonas aeruginosa [12]): 70% | Activity (Pseudomonas aeruginosa [13]): Non-toxic

CCCCCCCCCCCC(O[N+](=O)[O-])C1=CC(=C(Br)Br)OC1=O (stereo unspecified)
Activity (Pseudomonas aeruginosa [2]): Non-toxic | Activity (Pseudomonas aeruginosa [3]): inactive | Activity [14]: 17.9 µM | Activity (Pseudomonas aeruginosa [5]): Non-toxic | inhibition [6]: Dose-dependent effect | inhibition [7]: inactive | inhibition [8]: inactive | inhibition [9]: inactive | inhibition [10]: 29% | inhibition [11]: 67.3% | inhibition at 150 µM (Pseudomonas aeruginosa [12]): 73%

CCCC(OC(=O)CO/N=[N+](\[O-])N1CCN(C(=O)OCC)CC1)C1=CC(=C(Br)Br)OC1=O (stereo unspecified)
Activity [15]: Not Active | Activity (Pseudomonas aeruginosa [5]): Non-toxic | inhibition [6]: Dose-dependent effect | inhibition [7]: inactive | inhibition [8]: 4% | inhibition [9]: 22.8% | inhibition [10]: 41.5% | inhibition [11]: 65.9% | inhibition (Pseudomonas aeruginosa [12]): inactive

CCCCCC(O[N+](=O)[O-])C1=CC(=C(Br)Br)OC1=O (stereo unspecified)
Activity (Pseudomonas aeruginosa [2]): Non-toxic | Activity (Pseudomonas aeruginosa [3]): inactive | Activity [4]: 1 µM | Activity (Pseudomonas aeruginosa [5]): Non-toxic | inhibition [6]: Dose-dependent effect | inhibition [7]: inactive | inhibition [8]: inactive | inhibition [9]: 32.5% | inhibition [10]: 56.4% | inhibition [11]: 73.1% | inhibition at 150 µM (Pseudomonas aeruginosa [12]): 70% | Activity (Pseudomonas aeruginosa [13]): Non-toxic

CC(O[N+](=O)[O-])C1=CC(=C(Br)Br)OC1=O (stereo unspecified)
inhibition at 266 µM (Pseudomonas aeruginosa [1]): > 15% | Activity (Pseudomonas aeruginosa [2]): Toxic | Activity (Pseudomonas aeruginosa [3]): inactive | inhibition at 88 µM (Pseudomonas aeruginosa [5]; Pseudomonas aeruginosa, PAO1 MH602, 0.5 h, read-out: GI): > 15% | inhibition [6]: Dose-dependent effect | inhibition [7]: inactive | inhibition [8]: inactive | inhibition [9]: 29% | inhibition [10]: 70.4% | inhibition [11]: 94.3% | inhibition (Pseudomonas aeruginosa [12]): Active

CCCCCCCCCCCC(OC(=O)CC(=O)N1CCN(/[N+]([O-])=N/OC)CC1)C1=CC(=C(Br)Br)OC1=O (stereo unspecified)
Activity [15]: Not Active | Activity (Pseudomonas aeruginosa [5]): Non-toxic | inhibition [6]: Dose-dependent effect | inhibition [7]: inactive | inhibition [8]: inactive | inhibition [9]: inactive | inhibition [10]: inactive | inhibition [11]: 40.9% | inhibition (Pseudomonas aeruginosa [12]): inactive

CCCC(OC(=O)CO[N+](=O)[O-])C1=CC(=C(Br)Br)OC1=O (stereo unspecified)
Activity (Pseudomonas aeruginosa [2]): Non-toxic | fold change (FC) (Pseudomonas aeruginosa [3]): 2.5 | Activity [14]: 29 µM | Activity (Pseudomonas aeruginosa [5]): Non-toxic | inhibition [6]: Dose-dependent effect | inhibition [7]: inactive | inhibition [8]: 23.2% | inhibition [9]: 49.6% | inhibition [10]: 72.9% | inhibition [11]: 88% | inhibition at 150 µM (Pseudomonas aeruginosa [12]): 61%
